Calls of active or inactive are those of the source. The calls are words filed in the database; no cut-off is given here.
How the values were obtained:
Candida albicans [1] = assay: Antifungal activity against Candida albicans ATCC 10231 at 200 ug/disk after 24 hrs by disk diffusion method; format: functional; conditions: for zone of inhibition at 200 µg/disc: ATCC 10231, 24 h, read-out: IZ
Method in brief: (§1)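 Disk diffusion on media seeded with the organism. Sterile paper discs (6 mm) carried test compound dissolved in DMSO at 12.5, 50, 100 or 200 µg/disc. DMSO-only discs served as controls. Plates were incubated 24 h at 37 °C. The read-out is the growth-inhibition zone diameter in mm, averaged over three trials (±1 mm).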

Candida albicans [2] = assay: Antifungal activity against Candida albicans ATCC 10231 at 100 ug/disk after 24 hrs by disk diffusion method; format: functional; conditions: for zone of inhibition at 100 µg/disc: ATCC 10231, 24 h, read-out: IZ; method in brief: as §1
Candida albicans [3] = assay: Antifungal activity against Candida albicans ATCC 10231 at 50 ug/disk after 24 hrs by disk diffusion method; format: functional; conditions: for zone of inhibition at 50 µg/disc: ATCC 10231, 24 h, read-out: IZ; method in brief: as §1
Staphylococcus aureus [4] = assay: Antibacterial activity against Staphylococcus aureus ATCC 25923 at 200 ug/disk after 24 hrs by disk diffusion method; format: functional; conditions: for zone of inhibition at 200 µg/disc: ATCC 25923, 24 h, read-out: IZ; method in brief: as §1
Staphylococcus aureus [5] = assay: Antibacterial activity against Staphylococcus aureus ATCC 25923 at 100 ug/disk after 24 hrs by disk diffusion method; format: functional; conditions: for zone of inhibition at 100 µg/disc: ATCC 25923, 24 h, read-out: IZ; method in brief: as §1
Staphylococcus aureus [6] = assay: Antibacterial activity against Staphylococcus aureus ATCC 25923 at 50 ug/disk after 24 hrs by disk diffusion method; format: functional; conditions: for zone of inhibition at 50 µg/disc: ATCC 25923, 24 h, read-out: IZ; method in brief: as §1
[7] = system: Staphylococcus epidermidis; assay: Antibacterial activity against Staphylococcus epidermidis ATCC 26069 at 200 ug/disk after 24 hrs by disk diffusion method; format: functional; conditions: for zone of inhibition at 200 µg/disc: ATCC 26069, 24 h, read-out: IZ; method in brief: as §1
[8] = system: Staphylococcus epidermidis; assay: Antibacterial activity against Staphylococcus epidermidis ATCC 26069 at 100 ug/disk after 24 hrs by disk diffusion method; format: functional; conditions: for zone of inhibition at 100 µg/disc: ATCC 26069, 24 h, read-out: IZ; method in brief: as §1
[9] = system: Staphylococcus epidermidis; assay: Antibacterial activity against Staphylococcus epidermidis ATCC 26069 at 50 ug/disk after 24 hrs by disk diffusion method; format: functional; conditions: for zone of inhibition at 50 µg/disc: ATCC 26069, 24 h, read-out: IZ; method in brief: as §1
Escherichia coli [10] = assay: Antibacterial activity against Escherichia coli ATCC 44752 at 200 ug/disk after 24 hrs by disk diffusion method; format: functional, organism-based; method in brief: as §1
Escherichia coli [11] = assay: Antibacterial activity against Escherichia coli ATCC 44752 at 100 ug/disk after 24 hrs by disk diffusion method; format: functional, organism-based; method in brief: as §1
Escherichia coli [12] = assay: Antibacterial activity against Escherichia coli ATCC 44752 at 50 ug/disk after 24 hrs by disk diffusion method; format: functional, organism-based; method in brief: as §1

SMILES | inhibition zone (IZ) (Escherichia coli [10]) | inhibition zone (IZ) (Escherichia coli [11]) | inhibition zone (IZ) (Escherichia coli [12]) | zone of inhibition at 200 µg/disc (Candida albicans [1]) | zone of inhibition at 100 µg/disc (Candida albicans [2]) | zone of inhibition at 50 µg/disc (Candida albicans [3]) | zone of inhibition at 200 µg/disc (Staphylococcus aureus [4]) | zone of inhibition at 100 µg/disc (Staphylococcus aureus [5]) | zone of inhibition at 50 µg/disc (Staphylococcus aureus [6]) | zone of inhibition at 200 µg/disc [7] | zone of inhibition at 100 µg/disc [8] | zone of inhibition at 50 µg/disc [9] | further results
CCOC(=O)C1=C(C)Nc2ccccc2SC1c1ccccc1Cl (centres undefined) | inactive | inactive | inactive | – | – | – | – | – | – | – | – | – | inhibition zone (IZ) (Candida albicans [1]): inactive; inhibition zone (IZ) (Candida albicans [2]): inactive; inhibition zone (IZ) (Candida albicans [3]): inactive; inhibition zone (IZ) (Staphylococcus aureus [4]): inactive; inhibition zone (IZ) (Staphylococcus aureus [5]): inactive; inhibition zone (IZ) (Staphylococcus aureus [6]): inactive; inhibition zone (IZ) [7]: inactive; inhibition zone (IZ) [8]: inactive; inhibition zone (IZ) [9]: inactive
CC(=O)C1=C(C)Nc2cc(Cl)ccc2SC1c1ccc(F)cc1 (centres undefined) | inactive | inactive | inactive | 10 mm | 9 mm | 8 mm | 9 mm | 9 mm | 8 mm | 8 mm | 8 mm | 7 mm | –
CC(=O)C1=C(C)Nc2ccccc2SC1c1ccc(F)cc1 (centres undefined) | inactive | inactive | inactive | 20 mm | 20 mm | 18 mm | 10 mm | 9 mm | 7 mm | 11 mm | 11 mm | 10 mm | –
CC(=O)C1=C(C)Nc2cc(Cl)ccc2SC1c1ccccc1[N+](=O)[O-] (centres undefined) | inactive | inactive | inactive | – | – | – | 8 mm | 7 mm | 7 mm | 8 mm | 8 mm | 7 mm | inhibition zone (IZ) (Candida albicans [1]): inactive; inhibition zone (IZ) (Candida albicans [2]): inactive; inhibition zone (IZ) (Candida albicans [3]): inactive
CC(=O)C1=C(C)Nc2cc(Cl)ccc2SC1c1ccc([N+](=O)[O-])cc1 (centres undefined) | inactive | inactive | inactive | 14 mm | 11 mm | 9 mm | 11 mm | 7 mm | 7 mm | 11 mm | 11 mm | 10 mm | –
CC(=O)C1=C(C)Nc2ccccc2SC1c1ccc(Cl)cc1Cl (centres undefined) | inactive | inactive | inactive | 14 mm | 10 mm | 9 mm | 10 mm | 7 mm | 7 mm | 11 mm | 8 mm | 7 mm | –
CC(=O)C1=C(C)Nc2cc(Cl)ccc2SC1c1ccccc1Cl (centres undefined) | inactive | inactive | inactive | 15 mm | 12 mm | 10 mm | 11 mm | 8 mm | 7 mm | 10 mm | 7 mm | 7 mm | –
CCOC(=O)C1=C(C)Nc2ccccc2SC1c1ccc([N+](=O)[O-])cc1 (centres undefined) | inactive | inactive | inactive | 7 mm | 6.5 mm | – | 7 mm | 6.5 mm | – | – | – | – | inhibition zone (IZ) (Candida albicans [3]): inactive; inhibition zone (IZ) (Staphylococcus aureus [6]): inactive; inhibition zone (IZ) [7]: inactive; inhibition zone (IZ) [8]: inactive; inhibition zone (IZ) [9]: inactive
CC(=O)C1=C(C)Nc2cc(Cl)ccc2SC1c1ccccc1 (centres undefined) | inactive | inactive | inactive | 13 mm | 9 mm | 7 mm | 10 mm | 7 mm | 7 mm | 11 mm | 8 mm | 7 mm | –
CC(=O)C1=C(C)Nc2ccccc2SC1c1ccc(O)cc1 (centres undefined) | inactive | inactive | inactive | 17 mm | 17 mm | 15 mm | 10 mm | 9.5 mm | 7 mm | 12 mm | 11 mm | 11 mm | –
CC(=O)C1=C(C)Nc2ccccc2SC1c1ccccc1[N+](=O)[O-] (centres undefined) | inactive | inactive | inactive | 16 mm | 13 mm | 11 mm | 12 mm | 11 mm | 8 mm | 10 mm | 9 mm | 7 mm | –
CC(=O)C1=C(C)Nc2ccccc2SC1c1ccc(C)cc1 (centres undefined) | inactive | inactive | inactive | 23 mm | 16 mm | 16 mm | 10 mm | 9 mm | 7 mm | 7 mm | 7 mm | 7 mm | –
CCOC(=O)C1=C(C)Nc2ccccc2SC1c1ccc(C)cc1 (centres undefined) | inactive | inactive | inactive | – | – | – | – | – | – | – | – | – | inhibition zone (IZ) (Candida albicans [1]): inactive; inhibition zone (IZ) (Candida albicans [2]): inactive; inhibition zone (IZ) (Candida albicans [3]): inactive; inhibition zone (IZ) (Staphylococcus aureus [4]): inactive; inhibition zone (IZ) (Staphylococcus aureus [5]): inactive; inhibition zone (IZ) (Staphylococcus aureus [6]): inactive; inhibition zone (IZ) [7]: inactive; inhibition zone (IZ) [8]: inactive; inhibition zone (IZ) [9]: inactive
CC(=O)C1=C(C)Nc2ccccc2SC1c1ccc([N+](=O)[O-])cc1 (centres undefined) | inactive | inactive | inactive | 20 mm | 18 mm | 16 mm | 13 mm | 12 mm | 10 mm | 13 mm | 12 mm | 10 mm | –
COc1ccc(C2Sc3ccccc3NC(C)=C2C(C)=O)cc1 (centres undefined) | inactive | inactive | inactive | 11 mm | 9 mm | 8 mm | 10 mm | 7 mm | 6.5 mm | 10 mm | 7 mm | – | inhibition zone (IZ) [9]: inactive
CC(=O)C1=C(C)Nc2cc(Cl)ccc2SC1c1ccc(Cl)cc1 (centres undefined) | inactive | inactive | inactive | 13 mm | 11 mm | 10 mm | 10 mm | 7.5 mm | 7 mm | 10 mm | 7.5 mm | 7 mm | –
CCOC(=O)C1=C(C)Nc2ccccc2SC1c1ccc(F)cc1 (centres undefined) | inactive | inactive | inactive | – | – | – | – | – | – | – | – | – | inhibition zone (IZ) (Candida albicans [1]): inactive; inhibition zone (IZ) (Candida albicans [2]): inactive; inhibition zone (IZ) (Candida albicans [3]): inactive; inhibition zone (IZ) (Staphylococcus aureus [4]): inactive; inhibition zone (IZ) (Staphylococcus aureus [5]): inactive; inhibition zone (IZ) (Staphylococcus aureus [6]): inactive; inhibition zone (IZ) [7]: inactive; inhibition zone (IZ) [8]: inactive; inhibition zone (IZ) [9]: inactive
